Test results as given in ChEMBL document CHEMBL4346653, “A2B Adenosine Receptor Antagonists with Picomolar Potency” (J Med Chem, 2019).

Assays:
Adenosine receptor A2a [1] = molecular target: T1, Adenosine receptor A2a (Homo sapiens, UniProt P29274); test: Displacement of [3H]MSX-2 from recombinant human A2A adenosine receptor expressed in CHO cell membranes measured after 30 mins in presence of adenosine deaminase by liquid scintillation counting method
Outline: (§1)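 Competition binding on membranes of cells recombinantly expressing the human receptor (CHO or HEK cells), with tritiated radioligand per subtype: [3H]PSB-603 for A2B, [3H]MSX-2 for A2A, [3H]CCPA for A1, [3H]PSB-11 for A3. Ki ± SEM from n = 3, some from extrapolated curves. Weak binders are reported as % inhibition of radioligand binding at 1 μM.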

Adenosine receptor A2a [2] = molecular target: T1, Adenosine receptor A2a; test: Displacement of [3H]MSX-2 from recombinant human A2A adenosine receptor expressed in CHO cell membranes at 1 uM measured after 30 mins in presence of adenosine deaminase by liquid scintillation counting method relative to control
Outline: (§2)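 Single-point competition binding at human AR subtype membranes, each against its own tritiated radioligand. The test compound is given at 1 μM, and the result is reported as percent inhibition of radioligand binding. The radioligand-specific footnotes give n = 3.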

[3] = molecular target: T2, Adenosine receptor A3 (Homo sapiens) (UniProt P0DMS8); test: Displacement of [3H]PSB-11 from recombinant human A3 adenosine receptor expressed in CHO cell membranes at 1 uM measured after 45 mins in presence of adenosine deaminase by liquid scintillation counting method relative to control; outline: as §2
T2 sequence (whole entry): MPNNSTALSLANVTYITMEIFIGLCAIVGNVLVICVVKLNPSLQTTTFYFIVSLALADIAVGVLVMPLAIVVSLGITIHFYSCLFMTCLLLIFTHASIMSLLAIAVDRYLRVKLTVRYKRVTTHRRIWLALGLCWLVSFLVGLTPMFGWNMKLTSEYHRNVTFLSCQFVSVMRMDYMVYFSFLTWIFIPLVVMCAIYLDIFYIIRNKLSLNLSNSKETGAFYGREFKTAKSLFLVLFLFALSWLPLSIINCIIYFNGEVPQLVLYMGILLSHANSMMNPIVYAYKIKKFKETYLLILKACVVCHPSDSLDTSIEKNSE

[4] = molecular target: T3, Adenosine receptor A1 (Homo sapiens) (UniProt P30542); test: Displacement of [3H]CCPA from recombinant human A1 adenosine receptor expressed in CHO cell membranes at 1 uM measured after 90 mins in presence of adenosine deaminase by liquid scintillation counting method relative to control; outline: as §2
T3 sequence (whole entry): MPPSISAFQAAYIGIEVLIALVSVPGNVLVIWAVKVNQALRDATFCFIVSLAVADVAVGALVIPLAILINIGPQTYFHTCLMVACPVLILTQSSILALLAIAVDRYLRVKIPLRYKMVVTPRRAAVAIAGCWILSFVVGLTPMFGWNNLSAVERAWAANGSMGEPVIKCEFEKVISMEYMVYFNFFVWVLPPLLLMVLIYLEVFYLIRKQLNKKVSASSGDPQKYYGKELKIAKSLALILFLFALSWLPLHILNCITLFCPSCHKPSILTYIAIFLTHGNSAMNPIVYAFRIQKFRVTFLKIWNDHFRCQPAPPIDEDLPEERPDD

Adenosine receptor A2b = molecular target: T4, Adenosine receptor A2b (Homo sapiens, UniProt P29275); test: Displacement of [3H]PSB-603 from recombinant human A2B adenosine receptor expressed in CHO cell membranes measured after 75 mins in presence of adenosine deaminase by liquid scintillation counting method; outline: as §1
T4 sequence (P29275 whole entry): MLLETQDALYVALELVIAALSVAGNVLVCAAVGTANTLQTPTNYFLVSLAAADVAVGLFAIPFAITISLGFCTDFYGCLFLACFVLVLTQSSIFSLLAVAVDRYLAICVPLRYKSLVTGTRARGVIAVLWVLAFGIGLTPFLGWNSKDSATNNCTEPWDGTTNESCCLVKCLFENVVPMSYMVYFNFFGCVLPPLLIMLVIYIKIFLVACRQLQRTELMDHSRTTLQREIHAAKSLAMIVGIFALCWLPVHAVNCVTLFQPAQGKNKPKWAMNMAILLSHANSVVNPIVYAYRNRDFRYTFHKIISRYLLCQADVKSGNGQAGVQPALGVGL

Homo sapiens [5] = species: Homo sapiens; test: Selectivity index, ratio of Ki for displacement of [3H]PSB-11 from recombinant human A3 adenosine receptor expressed in CHO cell membranes to Ki for displacement of [3H]PSB-603 from recombinant human A2B adenosine receptor expressed in CHO cell membranes
Homo sapiens [6] = species: Homo sapiens; test: Selectivity index, ratio of Ki for displacement of [3H]CCPA from recombinant human A1 adenosine receptor expressed in CHO cell membranes to Ki for displacement of [3H]PSB-603 from recombinant human A2B adenosine receptor expressed in CHO cell membranes
Adenosine receptor A3 = molecular target: T5, Adenosine receptor A3 (Homo sapiens, UniProt P0DMS8); test: Displacement of [3H]PSB-11 from recombinant human A3 adenosine receptor expressed in CHO cell membranes measured after 45 mins in presence of adenosine deaminase by liquid scintillation counting method; outline: as §1
T5 sequence (P0DMS8 whole entry): T2 sequence (whole entry)

Adenosine receptor A1 = molecular target: T6, Adenosine receptor A1 (Homo sapiens, UniProt P30542); test: Displacement of [3H]CCPA from recombinant human A1 adenosine receptor expressed in CHO cell membranes measured after 90 mins in presence of adenosine deaminase by liquid scintillation counting method; outline: as §1
T6 sequence (P30542 whole entry): T3 sequence (whole entry)

Homo sapiens [7] = species: Homo sapiens; test: Selectivity index, ratio of Ki for displacement of [3H]MSX-2 from recombinant human A2A adenosine receptor expressed in CHO cell membranes to Ki for displacement of [3H]PSB-603 from recombinant human A2B adenosine receptor expressed in CHO cell membranes

T1 sequence (P29274 whole entry): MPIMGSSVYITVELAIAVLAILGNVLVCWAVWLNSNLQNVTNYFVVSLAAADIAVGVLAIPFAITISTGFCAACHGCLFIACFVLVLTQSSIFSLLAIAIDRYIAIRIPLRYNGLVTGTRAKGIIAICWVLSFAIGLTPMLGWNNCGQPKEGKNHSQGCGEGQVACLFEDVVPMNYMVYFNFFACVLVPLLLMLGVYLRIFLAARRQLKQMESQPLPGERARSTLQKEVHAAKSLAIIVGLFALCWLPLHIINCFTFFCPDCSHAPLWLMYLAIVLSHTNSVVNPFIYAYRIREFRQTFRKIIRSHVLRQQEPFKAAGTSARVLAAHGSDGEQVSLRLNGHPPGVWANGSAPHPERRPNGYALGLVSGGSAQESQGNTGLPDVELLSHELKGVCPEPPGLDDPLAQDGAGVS

| SMILES | Ki (Adenosine receptor A2a [1]) | inhibition (Adenosine receptor A2a [2]) | inhibition [3] | inhibition [4] | Ki (Adenosine receptor A2b) | Ki (Adenosine receptor A3) | Ki (Adenosine receptor A1) | Ratio Ki (Homo sapiens [5]) | Ratio Ki (Homo sapiens [6]) | Ratio Ki (Homo sapiens [7]) |
| --- | --- | --- | --- | --- | --- | --- | --- | --- | --- | --- |
| CCCn1c(=O)[nH]c2nc(-c3ccc(S(=O)(=O)N4CCN(C(C)c5ccccc5)CC4)cc3)[nH]c2c1=O (centres undefined) | ≥ 1000 nM | 42% | 0% | 42% | 8.34 nM | > 1000 nM | ≥ 1000 nM | > 120 | > 120 | > 120 |
| CCCn1c(=O)[nH]c2nc(-c3ccc(S(=O)(=O)N4CCN(c5ccc(OC)c(Cl)c5)CC4)cc3)[nH]c2c1=O | > 1000 nM | 31% | 1% | 23% | 0.352 nM | > 1000 nM | > 1000 nM | > 2840 | > 2840 | > 2840 |
| CCCn1c(=O)[nH]c2nc(-c3ccc(S(=O)(=O)N4CCN(c5ccccc5F)CC4)cc3)[nH]c2c1=O | > 1000 nM | 27% | 9% | 13% | 3.22 nM | > 1000 nM | > 1000 nM | > 310 | > 310 | > 310 |
| CCCn1c(=O)[nH]c2nc(-c3ccc(S(=O)(=O)N4CCN(c5ccc(C)cc5)CC4)cc3)[nH]c2c1=O | > 1000 nM | 34% | 25% | 12% | 0.706 nM | > 1000 nM | > 1000 nM | > 1420 | > 1420 | > 1420 |

Second part, led by results:

| Ki (Adenosine receptor A2a [1]) | inhibition (Adenosine receptor A2a [2]) | inhibition [3] | inhibition [4] | Ki (Adenosine receptor A2b) | Ki (Adenosine receptor A3) | Ki (Adenosine receptor A1) | SMILES | Ratio Ki (Homo sapiens [5]) | Ratio Ki (Homo sapiens [6]) | Ratio Ki (Homo sapiens [7]) |
| --- | --- | --- | --- | --- | --- | --- | --- | --- | --- | --- |
| > 1000 nM | 24% | 27% | -1% | 0.234 nM | > 1000 nM | > 1000 nM | CCCn1c(=O)[nH]c2nc(-c3ccc(S(=O)(=O)N4CCN(c5cccc(Br)c5)CC4)cc3)[nH]c2c1=O | > 4270 | > 4270 | > 4270 |
| 2990 nM | – | 36% | 24% | 0.159 nM | > 1000 nM | > 1000 nM | CCCn1c(=O)[nH]c2nc(-c3ccc(S(=O)(=O)N4CCN(c5ccc(I)cc5)CC4)cc3)[nH]c2c1=O | > 6290 | > 6290 | > 6290 |
